Where a name gives a salt, the structure may show the parent alone. The source made the active and inactive calls. The rule behind the calls is not given here.
Legend:
[1] = biological target: T1, Muscarinic acetylcholine receptor M1 (Homo sapiens, UniProt P11229); experiment: Displacement of [3H]N-methylscopolamine from human muscarinic M1 receptor expressed in CHO-K1 cells; assay type: cell-based
T1 sequence (P11229 whole entry): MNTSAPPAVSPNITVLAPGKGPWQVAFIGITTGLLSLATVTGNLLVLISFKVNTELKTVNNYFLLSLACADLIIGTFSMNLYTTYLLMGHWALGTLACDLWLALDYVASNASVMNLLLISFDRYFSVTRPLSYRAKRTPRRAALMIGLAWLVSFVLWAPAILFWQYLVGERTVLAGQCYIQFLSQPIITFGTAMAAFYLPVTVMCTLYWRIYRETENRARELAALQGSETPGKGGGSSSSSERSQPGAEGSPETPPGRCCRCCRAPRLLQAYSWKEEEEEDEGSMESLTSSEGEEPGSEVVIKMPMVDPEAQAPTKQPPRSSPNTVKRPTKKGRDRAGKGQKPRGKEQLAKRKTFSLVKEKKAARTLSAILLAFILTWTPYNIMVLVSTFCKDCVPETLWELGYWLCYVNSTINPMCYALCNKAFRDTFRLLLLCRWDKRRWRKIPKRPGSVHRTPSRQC

[2] = biological target: T2, Muscarinic acetylcholine receptor M2 (Homo sapiens, UniProt P08172); experiment: Displacement of [3H]N-methylscopolamine from human muscarinic M2 receptor expressed in CHO-K1 cells; assay type: cell-based
T2 sequence (P08172 whole entry): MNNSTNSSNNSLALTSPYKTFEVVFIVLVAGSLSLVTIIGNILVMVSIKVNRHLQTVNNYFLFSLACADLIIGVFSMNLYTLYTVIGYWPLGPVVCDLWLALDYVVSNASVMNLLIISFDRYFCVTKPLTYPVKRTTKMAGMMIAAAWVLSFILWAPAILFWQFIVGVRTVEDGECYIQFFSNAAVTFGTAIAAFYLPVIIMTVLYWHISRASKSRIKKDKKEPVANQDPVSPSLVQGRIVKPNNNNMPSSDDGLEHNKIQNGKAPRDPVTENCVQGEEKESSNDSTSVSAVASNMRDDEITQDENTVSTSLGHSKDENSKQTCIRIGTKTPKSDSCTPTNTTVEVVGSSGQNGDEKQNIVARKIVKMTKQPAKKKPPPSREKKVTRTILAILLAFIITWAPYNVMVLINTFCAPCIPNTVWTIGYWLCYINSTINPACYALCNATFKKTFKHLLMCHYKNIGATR
Outline: (§1)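 Binding was measured in CHO-K1 stable transfectants expressing the human receptor subtype. Labelled ligand was [³H]-N-methylscopolamine chloride. Values are the mean of three experiments performed in triplicate.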

[3] = biological target: T3, Muscarinic acetylcholine receptor M3 (Homo sapiens, UniProt P20309); experiment: Displacement of [3H]N-methylscopolamine from human muscarinic M3 receptor expressed in CHO-K1 cells; assay type: cell-based
Target sequence in this assay (P20309 whole entry): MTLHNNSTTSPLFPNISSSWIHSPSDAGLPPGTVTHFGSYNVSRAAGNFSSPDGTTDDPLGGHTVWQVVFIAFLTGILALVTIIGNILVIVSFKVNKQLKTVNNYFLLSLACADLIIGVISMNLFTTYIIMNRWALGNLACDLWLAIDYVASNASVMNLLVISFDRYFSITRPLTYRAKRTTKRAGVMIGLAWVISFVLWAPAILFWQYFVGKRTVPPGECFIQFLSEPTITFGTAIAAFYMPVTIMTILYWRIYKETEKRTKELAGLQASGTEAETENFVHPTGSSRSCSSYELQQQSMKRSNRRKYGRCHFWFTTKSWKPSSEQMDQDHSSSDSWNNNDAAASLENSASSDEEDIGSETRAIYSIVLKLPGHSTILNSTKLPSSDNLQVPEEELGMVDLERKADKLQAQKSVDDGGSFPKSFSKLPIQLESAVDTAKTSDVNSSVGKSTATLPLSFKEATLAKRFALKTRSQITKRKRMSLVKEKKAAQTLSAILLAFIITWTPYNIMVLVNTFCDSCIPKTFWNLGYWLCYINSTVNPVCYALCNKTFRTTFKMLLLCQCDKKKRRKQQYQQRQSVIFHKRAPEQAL

[4] = biological target: T4, Muscarinic acetylcholine receptor M4 (Homo sapiens, UniProt P08173); experiment: Displacement of [3H]N-methylscopolamine from human muscarinic M4 receptor expressed in CHO-K1 cells; assay type: cell-based; outline: as §1
T4 sequence (P08173 whole entry): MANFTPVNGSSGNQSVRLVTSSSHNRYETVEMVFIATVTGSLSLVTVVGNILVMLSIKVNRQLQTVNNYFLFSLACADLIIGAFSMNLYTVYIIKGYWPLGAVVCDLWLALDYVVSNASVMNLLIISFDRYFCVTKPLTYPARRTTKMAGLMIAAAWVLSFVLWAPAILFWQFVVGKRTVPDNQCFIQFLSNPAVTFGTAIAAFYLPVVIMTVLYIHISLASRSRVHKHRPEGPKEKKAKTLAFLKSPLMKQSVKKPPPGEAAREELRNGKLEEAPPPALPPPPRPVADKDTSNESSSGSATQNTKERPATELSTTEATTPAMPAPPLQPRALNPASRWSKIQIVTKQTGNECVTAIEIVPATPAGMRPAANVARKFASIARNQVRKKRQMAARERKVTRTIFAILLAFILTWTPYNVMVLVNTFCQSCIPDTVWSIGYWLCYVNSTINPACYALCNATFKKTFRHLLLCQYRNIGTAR

[5] = biological target: T5, Muscarinic acetylcholine receptor M5 (Homo sapiens, UniProt P08912); experiment: Displacement of [3H]N-methylscopolamine from human muscarinic M5 receptor expressed in CHO-K1 cells; assay type: cell-based; outline: as §1
T5 sequence (P08912 whole entry): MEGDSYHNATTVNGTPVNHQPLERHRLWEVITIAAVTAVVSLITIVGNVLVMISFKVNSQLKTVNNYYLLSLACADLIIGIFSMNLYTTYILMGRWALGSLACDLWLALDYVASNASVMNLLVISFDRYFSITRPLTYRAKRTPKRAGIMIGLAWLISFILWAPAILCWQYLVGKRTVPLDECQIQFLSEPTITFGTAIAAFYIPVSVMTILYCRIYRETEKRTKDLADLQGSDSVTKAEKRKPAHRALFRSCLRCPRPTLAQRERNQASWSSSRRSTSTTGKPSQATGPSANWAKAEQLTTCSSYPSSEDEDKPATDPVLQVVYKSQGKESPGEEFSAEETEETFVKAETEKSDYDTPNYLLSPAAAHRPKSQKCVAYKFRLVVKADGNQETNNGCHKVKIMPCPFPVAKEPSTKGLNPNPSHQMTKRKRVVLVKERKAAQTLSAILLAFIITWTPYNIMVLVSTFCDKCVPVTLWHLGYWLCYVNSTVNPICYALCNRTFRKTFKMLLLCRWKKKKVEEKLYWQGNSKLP

[6] = biological target: T3, Muscarinic acetylcholine receptor M3; experiment: Antagonist activity at human muscarinic M3 receptor expressed in CHO cells assessed as inhibition of carbachol-induced Eu-GTP binding; assay type: cell-based
Outline: (§2)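 Membranes from CHO-K1 cells stably expressing the human receptor subtype. Agonist was carbachol, and the read-out was carbachol-stimulated binding of the non-hydrolysable analogue Eu-GTP to Gα subunits. pKb was estimated functionally by concentration-ratio analysis. Values are the mean of three experiments run in triplicate.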
Target sequence in this assay (P20309 whole entry, looked up): as the sequence (P20309 whole entry) above

[7] = biological target: T6, Muscarinic acetylcholine receptor M4 (Homo sapiens) (UniProt P08173); experiment: Antagonist activity at human muscarinic M4 receptor expressed in CHO cells assessed as inhibition of carbachol-induced Eu-GTP binding; assay type: cell-based; outline: as §2
T6 sequence (whole entry): T4 sequence (P08173 whole entry)

[8] = biological target: T7, Muscarinic acetylcholine receptor M5 (Homo sapiens) (UniProt P08912); experiment: Antagonist activity at human muscarinic M5 receptor expressed in CHO cells assessed as inhibition of carbachol-induced Eu-GTP binding; assay type: cell-based; outline: as §2
T7 sequence (whole entry): T5 sequence (P08912 whole entry)

[9] = biological target: T8, Muscarinic acetylcholine receptor M1 (Homo sapiens) (UniProt P11229); experiment: Antagonist activity at human muscarinic M1 receptor expressed in CHO cells assessed as inhibition of basal Eu-GTP binding; assay type: cell-based
T8 sequence (whole entry): T1 sequence (P11229 whole entry)

[10] = biological target: T9, Muscarinic acetylcholine receptor M2 (Homo sapiens) (UniProt P08172); experiment: Antagonist activity at human muscarinic M2 receptor expressed in CHO cells assessed as inhibition of basal Eu-GTP binding; assay type: cell-based
T9 sequence (whole entry): T2 sequence (P08172 whole entry)

[11] = biological target: T3, Muscarinic acetylcholine receptor M3; experiment: Antagonist activity at human muscarinic M3 receptor expressed in CHO cells assessed as inhibition of basal Eu-GTP binding; assay type: cell-based
Target sequence in this assay (P20309 whole entry, looked up): as the sequence (P20309 whole entry) above

[12] = biological target: T6, Muscarinic acetylcholine receptor M4 (Homo sapiens); experiment: Antagonist activity at human muscarinic M4 receptor expressed in CHO cells assessed as inhibition of basal Eu-GTP binding; assay type: cell-based
[13] = biological target: T7, Muscarinic acetylcholine receptor M5 (Homo sapiens); experiment: Antagonist activity at human muscarinic M5 receptor expressed in CHO cells assessed as inhibition of basal Eu-GTP binding; assay type: cell-based
[14] = biological target: T4, Muscarinic acetylcholine receptor M4; experiment: Antagonist activity at human muscarinic M4 receptor expressed in CHO cells assessed as blockade of carbachol-induced inhibition of forskolin-stimulated cAMP accumulation; assay type: functional, cell-based
[15] = biological target: T8, Muscarinic acetylcholine receptor M1 (Homo sapiens); experiment: Antagonist activity at human muscarinic M1 receptor expressed in CHO cells assessed as inhibition of carbachol-induced Eu-GTP binding; assay type: cell-based; outline: as §2
[16] = biological target: T9, Muscarinic acetylcholine receptor M2 (Homo sapiens); experiment: Antagonist activity at human muscarinic M2 receptor expressed in CHO cells assessed as inhibition of carbachol-induced Eu-GTP binding; assay type: cell-based; outline: as §2
[17] = biological target: T6, Muscarinic acetylcholine receptor M4 (Homo sapiens); experiment: Antagonist activity at human muscarinic M4 receptor expressed in CHO cells assessed as inhibition of forskolin-stimulated cAMP accumulation in absence of carbachol at 01 nM to 1 uM; assay type: functional, cell-based

| SMILES | Ki [1] [µM] | Ki [2] [µM] | Ki [3] [µM] | Ki [4] [µM] | Ki [5] [µM] | pKb [6] | pKb [7] | pKb [8] | Activity [9] | Activity [10] | Activity [11] | Activity [12] | Activity [13] | EC50 [14] [µM] | IC50 [14] [µM] | pKb [15] | pKb [16] | Activity [17] |
| --- | --- | --- | --- | --- | --- | --- | --- | --- | --- | --- | --- | --- | --- | --- | --- | --- | --- | --- |
| C[N+]1(CCCC(O)(c2ccccc2)c2ccccc2)CCN(CCCC(O)(c2ccccc2)c2ccccc2)CC1 | 7.08 | 2.29 | 5.5 | 1.23 | 1.55 | – | – | – | – | – | – | – | – | – | – | – | – | – |
| OC(CCCN1CCN(c2ccccc2)CC1)(c1ccccc1)c1ccccc1 | 363 | 457 | 70.8 | 100 | 123 | – | – | – | – | – | – | – | – | – | – | – | – | – |
| CN1CCC(C2CCN(CCCC(O)(c3ccccc3)c3ccccc3)CC2)CC1 | 5.75 | 3.98 | 5.25 | 1.17 | 2.88 | – | – | – | – | – | – | – | – | – | – | – | – | – |
| C[N+]1(C)CCN(CCCC(O)(c2ccccc2)c2ccccc2)CC1 | 2.95 | 23.4 | 4.07 | 4.79 | 9.55 | – | – | – | – | – | – | – | – | – | – | – | – | – |
| C[N+]1(CCCC(O)(c2ccccc2)c2ccccc2)CCN(c2ccccc2)CC1 | 17.4 | 25.7 | 7.59 | 22.9 | 6.92 | – | – | – | – | – | – | – | – | – | – | – | – | – |
| C[N+]1(C)CCC(C2CC[N+](C)(CCCC(O)(c3ccccc3)c3ccccc3)CC2)CC1 (centres undefined) | 8.32 | 4.37 | 3.63 | 2.69 | 25.7 | – | – | – | – | – | – | – | – | – | – | – | – | – |
| CN(CCCC(O)(c1ccccc1)c1ccccc1)CCN(C)CCCC(O)(c1ccccc1)c1ccccc1 | 245 | 214 | 380 | 162 | 229 | – | – | – | – | – | – | – | – | – | – | – | – | – |
| C[N+]1(CCCC(O)(c2ccccc2)c2ccccc2)CCC(C2CC[N+](C)(CCCC(O)(c3ccccc3)c3ccccc3)CC2)CC1 (centres undefined) | 0.603 | 0.363 | 0.372 | 0.0126 | 0.589 | 6.25 | 7.83 | 6.02 | inactive | inactive | inactive | inactive | inactive | 0.067 | 0.067 | 6.04 | 6.1 | – |
| C[N+](C)(CCCC(O)(c1ccccc1)c1ccccc1)CCC[N+](C)(C)CCCC(O)(c1ccccc1)c1ccccc1 | 7.24 | 12 | 12.3 | 11.2 | 7.59 | – | – | – | – | – | – | – | – | – | – | – | – | – |
| CCOC(=O)c1c(C)[nH]c2ccc3c(c12)CN1CCc2cc(OC)ccc2C1O3 (centres undefined) | 2.29 | 1.1 | 0.724 | 0.00646 | 1.82 | 5.63 | 7.9 | 5.84 | inactive | inactive | inactive | inactive | inactive | 0.054 | > 1 | 5.74 | 5.55 | inactive |
| OC(CCCN1CCN(CCCC(O)(c2ccccc2)c2ccccc2)CC1)(c1ccccc1)c1ccccc1 | 851 | 178 | 87.1 | 22.4 | 23.4 | – | – | – | – | – | – | – | – | – | – | – | – | – |
| CN1CCN(CCCC(O)(c2ccccc2)c2ccccc2)CC1 | 7.76 | 35.5 | 7.41 | 9.77 | 13.5 | – | – | – | – | – | – | – | – | – | – | – | – | – |
| OC(CCCN1CCCCC1)(c1ccccc1)c1ccccc1 [DIPHENIDOL HYDROCHLORIDE] | – | 2.82 | – | 0.912 | 1.29 | – | – | – | – | – | – | – | – | – | – | – | – | – |
| OC(CCCN1CCNCC1)(c1ccccc1)c1ccccc1 | 0.603 | 7.24 | 0.661 | 1.17 | 1.41 | – | – | – | – | – | – | – | – | – | – | – | – | – |
| C[N+](C)(CCCC(O)(c1ccccc1)c1ccccc1)CC[N+](C)(C)CCCC(O)(c1ccccc1)c1ccccc1 | 26.3 | 47.9 | 43.7 | 11.2 | 18.2 | – | – | – | – | – | – | – | – | – | – | – | – | – |
| CN(CCCN(C)CCCC(O)(c1ccccc1)c1ccccc1)CCCC(O)(c1ccccc1)c1ccccc1 | 1.35 | 5.5 | 1.74 | 0.617 | 0.832 | – | – | – | – | – | – | – | – | – | – | – | – | – |
| C[N+]1(CCCC(O)(c2ccccc2)c2ccccc2)CCCCC1 | 0.2 | 0.275 | 0.275 | 0.288 | 0.708 | – | – | – | – | – | – | – | – | – | – | – | – | – |
| OC(CCCN1CCC(C2CCN(CCCC(O)(c3ccccc3)c3ccccc3)CC2)CC1)(c1ccccc1)c1ccccc1 | 0.794 | 0.871 | 0.724 | 0.0741 | 0.776 | 6.14 | 7.21 | 6.4 | inactive | inactive | inactive | inactive | inactive | 0.138 | – | 5.92 | 5.82 | – |

From ChEMBL document CHEMBL1144815, “Diphenidol-related diamines as novel muscarinic M4 receptor antagonists” (Bioorg Med Chem Lett, 2008)
